Activity data for 12 compounds are collected here from ChEMBL document CHEMBL4257452, “A mini-library system to investigate non-essential residues of lipid-phosphatidylserine (PS) binding peptide-peptoid hybrid PPS1” (Medchemcomm, 2017).

Calls of active or inactive are those of the source. No cut-off for these calls is given here. Starred links: 1 amine or outer side, 2 acyl side, 3 side chain; linkers in the order of their positions; H or OH if unused. Positions of bridges follow the written chain, without caps; N, C: chain ends. Non-standard residues stand in square brackets, D forms with d. Residues, ends and D or L forms follow the SMILES beside them. Chains are numbered I, II in the order given. N(3,4-(MeO)2phenethyl)Gly = COc1ccc(CCNCC(=O)O)cc1OC; Gly(N-piperonyl) = O=C(O)CNCc1ccc2c(c1)OCO2; Gly(Nα-4-Cl-benzyl) = O=C(O)CNCc1ccc(Cl)cc1; N(4-MeOBn)Gly = COc1ccc(CNCC(=O)O)cc1; N(CH2CH2NHAc)Gly = CC(=O)NCCNCC(=O)O; X3 = CC(c1ccccc1)N(CC(=O)[*:2])[*:1]; Gly(NCH2CH2Ph) = O=C(O)CNCCc1ccccc1; N(4-MeBn)Gly = Cc1ccc(CNCC(=O)O)cc1; N(isopentyl)Gly = CC(C)CCNCC(=O)O; Gly(N-propargyl) = C#CCNCC(=O)O; NFurfurylGly = O=C(O)CNCc1ccco1; Gly(N-cPent) = O=C(O)CNC1CCCC1; NAllylGly = C=CCNCC(=O)O; NcPrGly = O=C(O)CNC1CC1

The subject of this assay is HCC4017. In words: Cytotoxicity against human HCC4017 cells assessed as reduction in cell viability at 20 uM after 24 hrs by MTS assay. The assay is classed as functional, cell-based. The essentials:
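HCC4017 cells (RPMI, 5% FBS) and HBEC-3KT normal lung cells (KSFM with recombinant human EGF and bovine pituitary extract) were plated at 10 000 cells/well in triplicate and left to adhere overnight. They were exposed to 1 or 20 μM compound for 24 h. MTS reagent was then added for 2 h and absorbance read at 490 nm. Viability is % of untreated control wells.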
(Tetrazolium dyes change colour on reduction, which living cells bring about.)
Turning to `COc1ccc(CN(CC(=O)N(CC(=O)NC(CCCCN)C(=O)NC(CCCCN)C(=O)NC(CCSC)C(=O)NCCCCC(NC(=O)C(CCSC)NC(=O)C(CCCCN)NC(=O)C(CCCCN)NC(=O)CN(C(=O)CN(Cc2ccc(OC)cc2)C(=O)CN(C(=O)CN(Cc2ccc3c(c2)OCO3)C(=O)CNC(C)c2ccccc2)C(C)c2ccccc2)C2CCCC2)C(N)=O)C2CCCC2)C(=O)CN(C(=O)CN(Cc2ccc3c(c2)OCO3)C(=O)CNC(C)c2ccccc2)C(C)c2ccccc2)cc1` (configuration not stated) (I: H-[X3][Gly(N-piperonyl)][X3][N(4-MeOBn)Gly][Gly(N-cPent)]KKMK-NH2 / II: H-[X3][Gly(N-piperonyl)][X3][N(4-MeOBn)Gly][Gly(N-cPent)]KKM; amide I:9-II:C; configuration not given here), the result was Active.
Consider `C#CCN(CC(=O)NC(CCCCN)C(=O)NC(CCCCN)C(=O)NC(CCSC)C(=O)NCCCCC(NC(=O)C(CCSC)NC(=O)C(CCCCN)NC(=O)C(CCCCN)NC(=O)CN(CC#C)C(=O)CN(Cc1ccc(OC)cc1)C(=O)CN(C(=O)CN(Cc1ccc2c(c1)OCO2)C(=O)CNC(C)c1ccccc1)C(C)c1ccccc1)C(N)=O)C(=O)CN(Cc1ccc(OC)cc1)C(=O)CN(C(=O)CN(Cc1ccc2c(c1)OCO2)C(=O)CNC(C)c1ccccc1)C(C)c1ccccc1` (configuration not stated) (I: H-[X3][Gly(N-piperonyl)][X3][N(4-MeOBn)Gly][Gly(N-propargyl)]KKMK-NH2 / II: H-[X3][Gly(N-piperonyl)][X3][N(4-MeOBn)Gly][Gly(N-propargyl)]KKM; amide I:9-II:C; configuration not given here), for which the outcome was Active.
For `COc1ccc(CN(CC(=O)N(CCc2ccccc2)CC(=O)NC(CCCCN)C(=O)NC(CCCCN)C(=O)NC(CCSC)C(=O)NCCCCC(NC(=O)C(CCSC)NC(=O)C(CCCCN)NC(=O)C(CCCCN)NC(=O)CN(CCc2ccccc2)C(=O)CN(Cc2ccc(OC)cc2)C(=O)CN(C(=O)CN(Cc2ccc3c(c2)OCO3)C(=O)CNC(C)c2ccccc2)C(C)c2ccccc2)C(N)=O)C(=O)CN(C(=O)CN(Cc2ccc3c(c2)OCO3)C(=O)CNC(C)c2ccccc2)C(C)c2ccccc2)cc1` (configuration not stated) (I: H-[X3][Gly(N-piperonyl)][X3][N(4-MeOBn)Gly][Gly(NCH2CH2Ph)]KKMK-NH2 / II: H-[X3][Gly(N-piperonyl)][X3][N(4-MeOBn)Gly][Gly(NCH2CH2Ph)]KKM; amide I:9-II:C; configuration not given here), the outcome was Active.
As for `COc1ccc(CN(CC(=O)N(CC(=O)NC(CCCCN)C(=O)NC(CCCCN)C(=O)NC(CCSC)C(=O)NCCCCC(NC(=O)C(CCSC)NC(=O)C(CCCCN)NC(=O)C(CCCCN)NC(=O)CN(Cc2ccc(Cl)cc2)C(=O)CN(Cc2ccc(OC)cc2)C(=O)CN(C(=O)CN(Cc2ccc3c(c2)OCO3)C(=O)CNC(C)c2ccccc2)C(C)c2ccccc2)C(N)=O)Cc2ccc(Cl)cc2)C(=O)CN(C(=O)CN(Cc2ccc3c(c2)OCO3)C(=O)CNC(C)c2ccccc2)C(C)c2ccccc2)cc1` (configuration not stated) (I: H-[X3][Gly(N-piperonyl)][X3][N(4-MeOBn)Gly][Gly(Nα-4-Cl-benzyl)]KKMK-NH2 / II: H-[X3][Gly(N-piperonyl)][X3][N(4-MeOBn)Gly][Gly(Nα-4-Cl-benzyl)]KKM; amide I:9-II:C; configuration not given here), the result was Active.
Regarding `COc1ccc(CN(CC(=O)N(CCc2ccc(OC)c(OC)c2)CC(=O)NC(CCCCN)C(=O)NC(CCCCN)C(=O)NC(CCSC)C(=O)NCCCCC(NC(=O)C(CCSC)NC(=O)C(CCCCN)NC(=O)C(CCCCN)NC(=O)CN(CCc2ccc(OC)c(OC)c2)C(=O)CN(Cc2ccc(OC)cc2)C(=O)CN(C(=O)CN(Cc2ccc3c(c2)OCO3)C(=O)CNC(C)c2ccccc2)C(C)c2ccccc2)C(N)=O)C(=O)CN(C(=O)CN(Cc2ccc3c(c2)OCO3)C(=O)CNC(C)c2ccccc2)C(C)c2ccccc2)cc1` (configuration not stated) (I: H-[X3][Gly(N-piperonyl)][X3][N(4-MeOBn)Gly][N(3,4-(MeO)2phenethyl)Gly]KKMK-NH2 / II: H-[X3][Gly(N-piperonyl)][X3][N(4-MeOBn)Gly][N(3,4-(MeO)2phenethyl)Gly]KKM; amide I:9-II:C; configuration not given here), the outcome was Active.
Consider `COc1ccc(CN(CC(=O)N(CC(=O)NC(CCCCN)C(=O)NC(CCCCN)C(=O)NC(CCSC)C(=O)NCCCCC(NC(=O)C(CCSC)NC(=O)C(CCCCN)NC(=O)C(CCCCN)NC(=O)CN(Cc2ccc(C)cc2)C(=O)CN(Cc2ccc(OC)cc2)C(=O)CN(C(=O)CN(Cc2ccc3c(c2)OCO3)C(=O)CNC(C)c2ccccc2)C(C)c2ccccc2)C(N)=O)Cc2ccc(C)cc2)C(=O)CN(C(=O)CN(Cc2ccc3c(c2)OCO3)C(=O)CNC(C)c2ccccc2)C(C)c2ccccc2)cc1` (configuration not stated) (I: H-[X3][Gly(N-piperonyl)][X3][N(4-MeOBn)Gly][N(4-MeBn)Gly]KKMK-NH2 / II: H-[X3][Gly(N-piperonyl)][X3][N(4-MeOBn)Gly][N(4-MeBn)Gly]KKM; amide I:9-II:C; configuration not given here), for which the result was Active.
As to `COc1ccc(CN(CC(=O)NC(CCCCN)C(=O)NC(CCCCN)C(=O)NC(CCSC)C(=O)NCCCCC(NC(=O)C(CCSC)NC(=O)C(CCCCN)NC(=O)C(CCCCN)NC(=O)CN(Cc2ccc(OC)cc2)C(=O)CN(Cc2ccc(OC)cc2)C(=O)CN(C(=O)CN(Cc2ccc3c(c2)OCO3)C(=O)CNC(C)c2ccccc2)C(C)c2ccccc2)C(N)=O)C(=O)CN(Cc2ccc(OC)cc2)C(=O)CN(C(=O)CN(Cc2ccc3c(c2)OCO3)C(=O)CNC(C)c2ccccc2)C(C)c2ccccc2)cc1` (configuration not stated) (I: H-[X3][Gly(N-piperonyl)][X3][N(4-MeOBn)Gly][N(4-MeOBn)Gly]KKMK-NH2 / II: H-[X3][Gly(N-piperonyl)][X3][N(4-MeOBn)Gly][N(4-MeOBn)Gly]KKM; amide I:9-II:C; configuration not given here), the result was Active.
Next, `COc1ccc(CN(CC(=O)N(CCNC(C)=O)CC(=O)NC(CCCCN)C(=O)NC(CCCCN)C(=O)NC(CCSC)C(=O)NCCCCC(NC(=O)C(CCSC)NC(=O)C(CCCCN)NC(=O)C(CCCCN)NC(=O)CN(CCNC(C)=O)C(=O)CN(Cc2ccc(OC)cc2)C(=O)CN(C(=O)CN(Cc2ccc3c(c2)OCO3)C(=O)CNC(C)c2ccccc2)C(C)c2ccccc2)C(N)=O)C(=O)CN(C(=O)CN(Cc2ccc3c(c2)OCO3)C(=O)CNC(C)c2ccccc2)C(C)c2ccccc2)cc1` (configuration not stated) (I: H-[X3][Gly(N-piperonyl)][X3][N(4-MeOBn)Gly][N(CH2CH2NHAc)Gly]KKMK-NH2 / II: H-[X3][Gly(N-piperonyl)][X3][N(4-MeOBn)Gly][N(CH2CH2NHAc)Gly]KKM; amide I:9-II:C; configuration not given here): “Active”.
In the case of `COc1ccc(CN(CC(=O)N(CCC(C)C)CC(=O)NC(CCCCN)C(=O)NC(CCCCN)C(=O)NC(CCSC)C(=O)NCCCCC(NC(=O)C(CCSC)NC(=O)C(CCCCN)NC(=O)C(CCCCN)NC(=O)CN(CCC(C)C)C(=O)CN(Cc2ccc(OC)cc2)C(=O)CN(C(=O)CN(Cc2ccc3c(c2)OCO3)C(=O)CNC(C)c2ccccc2)C(C)c2ccccc2)C(N)=O)C(=O)CN(C(=O)CN(Cc2ccc3c(c2)OCO3)C(=O)CNC(C)c2ccccc2)C(C)c2ccccc2)cc1` (configuration not stated) (I: H-[X3][Gly(N-piperonyl)][X3][N(4-MeOBn)Gly][N(isopentyl)Gly]KKMK-NH2 / II: H-[X3][Gly(N-piperonyl)][X3][N(4-MeOBn)Gly][N(isopentyl)Gly]KKM; amide I:9-II:C; configuration not given here), the result was Active.
Under `C=CCN(CC(=O)NC(CCCCN)C(=O)NC(CCCCN)C(=O)NC(CCSC)C(=O)NCCCCC(NC(=O)C(CCSC)NC(=O)C(CCCCN)NC(=O)C(CCCCN)NC(=O)CN(CC=C)C(=O)CN(Cc1ccc(OC)cc1)C(=O)CN(C(=O)CN(Cc1ccc2c(c1)OCO2)C(=O)CNC(C)c1ccccc1)C(C)c1ccccc1)C(N)=O)C(=O)CN(Cc1ccc(OC)cc1)C(=O)CN(C(=O)CN(Cc1ccc2c(c1)OCO2)C(=O)CNC(C)c1ccccc1)C(C)c1ccccc1` (configuration not stated) (I: H-[X3][Gly(N-piperonyl)][X3][N(4-MeOBn)Gly][NAllylGly]KKMK-NH2 / II: H-[X3][Gly(N-piperonyl)][X3][N(4-MeOBn)Gly][NAllylGly]KKM; amide I:9-II:C; configuration not given here) stands “Active”; under `COc1ccc(CN(CC(=O)N(CC(=O)NC(CCCCN)C(=O)NC(CCCCN)C(=O)NC(CCSC)C(=O)NCCCCC(NC(=O)C(CCSC)NC(=O)C(CCCCN)NC(=O)C(CCCCN)NC(=O)CN(Cc2ccco2)C(=O)CN(Cc2ccc(OC)cc2)C(=O)CN(C(=O)CN(Cc2ccc3c(c2)OCO3)C(=O)CNC(C)c2ccccc2)C(C)c2ccccc2)C(N)=O)Cc2ccco2)C(=O)CN(C(=O)CN(Cc2ccc3c(c2)OCO3)C(=O)CNC(C)c2ccccc2)C(C)c2ccccc2)cc1` (configuration not stated) (I: H-[X3][Gly(N-piperonyl)][X3][N(4-MeOBn)Gly][NFurfurylGly]KKMK-NH2 / II: H-[X3][Gly(N-piperonyl)][X3][N(4-MeOBn)Gly][NFurfurylGly]KKM; amide I:9-II:C; configuration not given here), “Active”; under `COc1ccc(CN(CC(=O)N(CC(=O)NC(CCCCN)C(=O)NC(CCCCN)C(=O)NC(CCSC)C(=O)NCCCCC(NC(=O)C(CCSC)NC(=O)C(CCCCN)NC(=O)C(CCCCN)NC(=O)CN(C(=O)CN(Cc2ccc(OC)cc2)C(=O)CN(C(=O)CN(Cc2ccc3c(c2)OCO3)C(=O)CNC(C)c2ccccc2)C(C)c2ccccc2)C2CC2)C(N)=O)C2CC2)C(=O)CN(C(=O)CN(Cc2ccc3c(c2)OCO3)C(=O)CNC(C)c2ccccc2)C(C)c2ccccc2)cc1` (configuration not stated) (I: H-[X3][Gly(N-piperonyl)][X3][N(4-MeOBn)Gly][NcPrGly]KKMK-NH2 / II: H-[X3][Gly(N-piperonyl)][X3][N(4-MeOBn)Gly][NcPrGly]KKM; amide I:9-II:C; configuration not given here), “Active”.
